Experimental data taken from ChEMBL document CHEMBL1156157, “1,7-Disubstituted oxyindoles are potent and selective EP(3) receptor antagonists” (Bioorg Med Chem Lett, 2010).

Experiments:
[1] = molecular target: T1, Prostaglandin E2 receptor EP3 subtype (Homo sapiens, UniProt P43115); test: Displacement of [3H]PGE2 from human EP3 receptor in buffer
T1 sequence (P43115 whole entry): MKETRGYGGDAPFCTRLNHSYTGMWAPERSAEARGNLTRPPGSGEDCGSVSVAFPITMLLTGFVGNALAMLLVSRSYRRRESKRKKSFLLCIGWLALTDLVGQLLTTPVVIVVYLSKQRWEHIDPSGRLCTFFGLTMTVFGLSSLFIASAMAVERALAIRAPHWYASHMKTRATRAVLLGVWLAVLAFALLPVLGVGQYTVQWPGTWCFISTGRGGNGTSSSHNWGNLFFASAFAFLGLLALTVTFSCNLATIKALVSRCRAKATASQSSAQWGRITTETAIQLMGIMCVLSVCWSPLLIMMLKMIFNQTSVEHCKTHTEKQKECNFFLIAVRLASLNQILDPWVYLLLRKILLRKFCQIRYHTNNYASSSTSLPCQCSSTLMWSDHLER

[2] = molecular target: T1, Prostaglandin E2 receptor EP3 subtype; test: Displacement of [3H]PGE2 from human EP3 receptor in presence of 10% human serum
[3] = Metabolic stability in human liver microsomes assessed as parent compound remaining after 30 mins; format: ADME, Microsome; conditions: read-out: Stability
Outline: (§1)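 Compounds incubated with liver microsomes from human, rat, mouse, dog or monkey. Read-out is percent parent compound remaining at 30 min of incubation.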

[4] = Metabolic stability in rat liver microsomes assessed as parent compound remaining after 30 mins; format: ADME, Microsome; conditions: read-out: Stability; outline: as §1
[5] = Metabolic stability in mouse liver microsomes assessed as parent compound remaining after 30 mins; format: ADME, Microsome; conditions: read-out: Stability; outline: as §1
Rattus norvegicus = species: Rattus norvegicus; test: Antithrombotic activity in rat assessed as platelet aggregation; format: functional
Outline: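 Functional EP3 antagonism measured in a rat platelet aggregation assay. Values reported as EC50 in nM.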

Cytochrome P450 3A4 = Cytochrome P450 3A4 (Homo sapiens, UniProt P08684); test: Inhibition of human CYP3A4 using 7-benzyloxy-4-trifluoromethylcoumarin as substrate; format: ADME
Chain of Cytochrome P450 3A4 (P08684 whole entry): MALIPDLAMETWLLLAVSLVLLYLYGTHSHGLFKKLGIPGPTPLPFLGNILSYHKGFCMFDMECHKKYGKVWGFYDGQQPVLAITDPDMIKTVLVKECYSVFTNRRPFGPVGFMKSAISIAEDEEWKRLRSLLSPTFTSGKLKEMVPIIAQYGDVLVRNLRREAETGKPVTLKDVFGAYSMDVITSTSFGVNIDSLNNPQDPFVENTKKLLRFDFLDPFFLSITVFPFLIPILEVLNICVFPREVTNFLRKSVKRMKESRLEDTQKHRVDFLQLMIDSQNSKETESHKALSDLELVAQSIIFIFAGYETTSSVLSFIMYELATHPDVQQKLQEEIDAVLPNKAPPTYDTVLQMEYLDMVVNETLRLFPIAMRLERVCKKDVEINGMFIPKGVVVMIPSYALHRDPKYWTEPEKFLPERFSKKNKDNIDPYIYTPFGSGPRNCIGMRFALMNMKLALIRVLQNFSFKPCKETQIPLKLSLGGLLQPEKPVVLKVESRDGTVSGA
Outline: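 Inhibition of human CYP3A4 with 7-benzyloxy-4-trifluoromethylcoumarin (BFC) as substrate. Values given as IC50.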

Row | Compound | IC50 [1] [nM] | IC50 [2] [nM] | remaining at 0.5 h [3] [%] | remaining at 0.5 h [4] [%] | remaining at 0.5 h [5] [%] | EC50 (Rattus norvegicus) [nM] | IC50 (Rattus norvegicus) [nM] | inhibition (INH) (Cytochrome P450 3A4)
1 | CC1C(=O)N(Cc2ccc(F)c(F)c2)c2c(/C=C/C(=O)NS(=O)(=O)c3ccc(Cl)c(Cl)c3)cccc21 (stereo unspecified) | 0.9 | 95.8 |  |  |  |  |  | 
2 | O=C(/C=C/c1cccc2c1N(Cc1ccc(F)c(F)c1)C(=O)C2)NS(=O)(=O)c1ccc(F)c(F)c1 | 0.9 | 47.8 |  |  |  |  |  | 
3 | O=C(/C=C/c1cccc2c1N(Cc1ccc(Cl)cc1Cl)C(=O)C2)NS(=O)(=O)c1cccc(Cl)c1 | 0.5 | 9.4 | 50.4 | 21 | 33.9 | 290 |  | 
4 | O=C(/C=C/c1cccc2c1N(Cc1ccc3ccccc3c1)C(=O)C2=O)NS(=O)(=O)c1ccc(F)cc1 | 1.6 | 33.9 |  |  |  |  |  | 
5 | CC1C(=O)N(Cc2ccc3ccccc3c2)c2c(/C=C/C(=O)NS(=O)(=O)c3cccc(Cl)c3)cccc21 (stereo unspecified) | 0.4 | 2.8 | 24.8 | 13.1 | 5.63 |  |  | 
6 | CC1C(=O)N(Cc2ccc(Cl)cc2Cl)c2c(/C=C/C(=O)NS(=O)(=O)c3cc(Cl)c(Cl)s3)cccc21 (stereo unspecified) | 3.4 | 23.9 |  |  |  | 47 |  | 
7 | O=C(/C=C/c1cccc2c1N(Cc1ccc(Cl)cc1Cl)C(=O)C2(F)F)NS(=O)(=O)c1ccc(F)cc1 | 0.2 | 64.7 |  |  |  |  | > 800 | Active
8 | O=C(/C=C/c1cccc2c1N(Cc1ccc3ccccc3c1)C(=O)C2(F)F)NS(=O)(=O)c1ccc(Cl)cc1 | 5.5 | 125 |  |  |  |  | > 800 | Active
9 | O=C(/C=C/c1cccc2c1N(Cc1ccc(F)c(F)c1)C(=O)C2)NS(=O)(=O)c1cc(Cl)c(Cl)s1 | 0.4 | 55.4 |  |  |  |  |  | 
10 | O=C(/C=C/c1cccc2c1N(Cc1ccc3ccccc3c1)C(=O)C2=O)NS(=O)(=O)c1cccs1 | 13.7 | 260 |  |  |  |  |  | 
11 | O=C(/C=C/c1cccc2c1N(Cc1ccc(F)c(F)c1)C(=O)C2(F)F)NS(=O)(=O)c1cc(Cl)c(Cl)s1 | 7.2 | 980 |  |  |  |  | > 800 | Active
12 | CC1C(=O)N(Cc2ccc(F)c(F)c2)c2c(/C=C/C(=O)NS(=O)(=O)c3cc(F)c(F)cc3F)cccc21 (stereo unspecified) | 1.4 | 10.7 |  |  |  |  |  | 
13 | O=C(/C=C/c1cccc2c1N(Cc1ccc3ccccc3c1)C(=O)C21OCCO1)NS(=O)(=O)c1cc(Cl)c(Cl)s1 | 7.9 | 82.4 |  |  |  |  |  | 
14 | CC1C(=O)N(Cc2ccc3ccccc3c2)c2c(/C=C/C(=O)NS(=O)(=O)c3cc(F)c(F)cc3F)cccc21 (stereo unspecified) | 0.3 | 5.4 | 13.7 | 17.6 | 5.1 | 19 |  | 
15 | O=C(/C=C/c1cccc2c1N(Cc1ccc(Cl)cc1Cl)C(=O)C2=O)NS(=O)(=O)c1cc(Cl)c(Cl)s1 | 6.5 | 136 |  |  |  |  |  | 
16 | O=C(/C=C/c1cccc2c1N(Cc1ccc(F)c(F)c1)C(=O)C2)NS(=O)(=O)c1cc(F)c(F)cc1F | 0.7 | 42 |  |  |  |  |  | 
17 | O=C(/C=C/c1cccc2c1N(Cc1ccc(F)c(F)c1)C(=O)C2(F)F)NS(=O)(=O)c1cccc(Cl)c1 | 5 | 416 |  |  |  |  | > 800 | Active
18 | O=C(/C=C/c1cccc2c1N(Cc1ccc3ccccc3c1)C(=O)C2)NS(=O)(=O)c1ccc(F)c(F)c1 | 0.4 | 6.9 | 65.9 | 43 | 13.2 | 246 |  | 
19 | CC1C(=O)N(Cc2ccc(Cl)cc2Cl)c2c(/C=C/C(=O)NS(=O)(=O)c3cccc(Cl)c3)cccc21 (stereo unspecified) | 0.5 | 6.8 | 49.5 | 23.6 | 7.26 |  |  | 
20 | O=C(/C=C/c1cccc2c1N(Cc1ccc3ccccc3c1)C(=O)C2)NS(=O)(=O)c1cccc(Cl)c1 | 0.6 | 8.1 | 56.8 | 29.8 | 7.8 | 405 |  | 
21 | O=C(/C=C/c1cccc2c1N(Cc1ccc3ccccc3c1)C(=O)C2=O)NS(=O)(=O)c1cc(F)c(F)cc1F | 0.6 | 17.4 |  |  |  |  |  | 
22 | CC1C(=O)N(Cc2ccc(Cl)cc2Cl)c2c(/C=C/C(=O)NS(=O)(=O)c3ccc(F)c(F)c3)cccc21 (stereo unspecified) | 0.4 | 3.3 | 64.7 | 62.1 | 16 |  |  | 
23 | CC1C(=O)N(Cc2ccc(Cl)cc2Cl)c2c(/C=C/C(=O)NS(=O)(=O)c3cccs3)cccc21 (stereo unspecified) | 2.4 | 660 |  |  |  |  |  | 

Row | Compound | IC50 [1] [nM] | IC50 [2] [nM] | remaining at 0.5 h [3] [%] | remaining at 0.5 h [4] [%] | remaining at 0.5 h [5] [%] | EC50 (Rattus norvegicus) [nM] | IC50 (Rattus norvegicus) [nM] | inhibition (INH) (Cytochrome P450 3A4)
24 | CC1C(=O)N(Cc2ccc3ccccc3c2)c2c(/C=C/C(=O)NS(=O)(=O)c3ccc(Cl)c(Cl)c3)cccc21 (stereo unspecified) | 0.6 | 4.1 | 36.4 | 10.3 | 5.83 |  |  | 
25 | O=C(/C=C/c1cccc2c1N(Cc1ccc(Cl)cc1Cl)C(=O)C2)NS(=O)(=O)c1ccc(F)c(F)c1 | 0.7 | 3.3 | 54.3 | 23.5 | 39.1 | 137 |  | 
26 | O=C(/C=C/c1cccc2c1N(Cc1ccc(F)c(F)c1)C(=O)C2(F)F)NS(=O)(=O)c1ccc(Cl)c(Cl)c1 | 1.3 |  |  |  |  |  | > 800 | Active
27 | O=C(/C=C/c1cccc2c1N(Cc1ccc(F)c(F)c1)C(=O)C2)NS(=O)(=O)c1ccc(Cl)c(Cl)c1 | 0.3 | 55.4 |  |  |  |  |  | 
28 | O=C(/C=C/c1cccc2c1N(Cc1ccc(Cl)cc1Cl)C(=O)C2(F)F)NS(=O)(=O)c1ccc(Cl)cc1 | 1.1 | 251 |  |  |  |  | > 800 | Active
29 | CC1C(=O)N(Cc2ccc(F)c(F)c2)c2c(/C=C/C(=O)NS(=O)(=O)c3cccc(Cl)c3)cccc21 (stereo unspecified) | 4 | 39 |  |  |  |  |  | 
30 | O=C(/C=C/c1cccc2c1N(Cc1ccc3ccccc3c1)C(=O)C2=O)NS(=O)(=O)c1ccc(Cl)c(Cl)c1 | 1 | 12.7 |  |  |  |  |  | 
31 | O=C(/C=C/c1cccc2c1N(Cc1ccc(Cl)cc1Cl)C(=O)C2)NS(=O)(=O)c1ccc(Cl)c(Cl)c1 | 1.2 | 3.3 | 53.3 | 26.8 | 56.1 | 316 |  | 
32 | O=C(/C=C/c1cccc2c1N(Cc1ccc3ccccc3c1)C(=O)C2(F)F)NS(=O)(=O)c1ccc(F)cc1 | 2.7 | 27.2 |  |  |  |  | > 800 | Active
33 | O=C(/C=C/c1cccc2c1N(Cc1ccc3ccccc3c1)C(=O)C2)NS(=O)(=O)c1cc(F)c(F)cc1F | 0.3 | 10.2 | 73.9 | 62.5 |  | 1090 |  | 
34 | O=C(/C=C/c1cccc2c1N(Cc1ccc(F)c(F)c1)C(=O)C2(F)F)NS(=O)(=O)c1ccc(F)c(F)c1 | 1.3 | 251 |  |  |  |  | > 800 | Active
35 | CC1C(=O)N(Cc2ccc(Cl)cc2Cl)c2c(/C=C/C(=O)NS(=O)(=O)c3ccc(Cl)c(Cl)c3)cccc21 (stereo unspecified) | 0.9 | 9.8 |  |  |  |  |  | 
36 | O=C(/C=C/c1cccc2c1N(Cc1ccc(Cl)cc1Cl)C(=O)C2)NS(=O)(=O)c1cc(F)c(F)cc1F | 0.2 | 4.4 | 61.6 | 50.6 | 70.1 | 361 |  | 
37 | O=C(/C=C/c1cccc2c1N(Cc1ccc(F)c(F)c1)C(=O)C2(F)F)NS(=O)(=O)c1cc(F)c(F)cc1F | 16.5 | 721 |  |  |  |  | > 800 | Active
38 | CC1C(=O)N(Cc2ccc3ccccc3c2)c2c(/C=C/C(=O)NS(=O)(=O)c3ccc(F)c(F)c3)cccc21 (stereo unspecified) | 0.6 | 20 |  |  |  |  |  | 
39 | O=C(/C=C/c1cccc2c1N(Cc1ccc3ccccc3c1)C(=O)C2)NS(=O)(=O)c1cccs1 | 23.6 |  |  |  |  |  |  | 
40 | O=C(/C=C/c1cccc2c1N(Cc1ccc3ccccc3c1)C(=O)C2(CO)CO)NS(=O)(=O)c1cc(Cl)c(Cl)s1 | 2.3 | 243 |  |  |  |  |  | 
41 | O=C(/C=C/c1cccc2c1N(Cc1ccc3ccccc3c1)C(=O)C2(CO)CO)NS(=O)(=O)c1ccc(F)c(F)c1 | 11.6 | 187 |  |  |  |  |  | 
42 | CC1C(=O)N(Cc2ccc(Cl)cc2Cl)c2c(/C=C/C(=O)NS(=O)(=O)c3cc(F)c(F)cc3F)cccc21 (stereo unspecified) | 0.5 | 4.3 | 48.4 | 22.4 | 4.85 |  |  | 
43 | O=C(/C=C/c1cccc2c1N(Cc1ccc3ccccc3c1)C(=O)C2)NS(=O)(=O)c1ccc(Cl)c(Cl)c1 | 0.5 | 5.2 | 66.5 | 46 | 15.7 |  |  | 
44 | O=C(/C=C/c1cccc2c1N(Cc1ccc3ccccc3c1)C(=O)C2=O)NS(=O)(=O)c1cc(Cl)c(Cl)s1 | 12.3 | 15 |  |  |  |  |  | 
45 | O=C(/C=C/c1cccc2c1N(Cc1ccc(F)c(F)c1)C(=O)C2)NS(=O)(=O)c1cccc(Cl)c1 | 0.4 | 35.5 |  |  |  |  |  | 
